Measurements reported in publication PMC11252922 (Proceedings of the National Academy of Sciences of the …, 2024).
Positions count from the first letter of the chain named. Where no end group is shown, it is not given here. The star is where a group is joined. Cbz = O=C(OCc1ccccc1)*

Tests used:
[1] = biological target: T1, human TG2 (Homo sapiens, UniProt P21980); assay: kinetic analysis of irreversible inhibitors using 1 as the TG2 substrate; type: biochemical; conditions: KM of substrate 1 used in the inhibitor analysis (Fig. 1D legend)
T1 sequence (P21980 1-687): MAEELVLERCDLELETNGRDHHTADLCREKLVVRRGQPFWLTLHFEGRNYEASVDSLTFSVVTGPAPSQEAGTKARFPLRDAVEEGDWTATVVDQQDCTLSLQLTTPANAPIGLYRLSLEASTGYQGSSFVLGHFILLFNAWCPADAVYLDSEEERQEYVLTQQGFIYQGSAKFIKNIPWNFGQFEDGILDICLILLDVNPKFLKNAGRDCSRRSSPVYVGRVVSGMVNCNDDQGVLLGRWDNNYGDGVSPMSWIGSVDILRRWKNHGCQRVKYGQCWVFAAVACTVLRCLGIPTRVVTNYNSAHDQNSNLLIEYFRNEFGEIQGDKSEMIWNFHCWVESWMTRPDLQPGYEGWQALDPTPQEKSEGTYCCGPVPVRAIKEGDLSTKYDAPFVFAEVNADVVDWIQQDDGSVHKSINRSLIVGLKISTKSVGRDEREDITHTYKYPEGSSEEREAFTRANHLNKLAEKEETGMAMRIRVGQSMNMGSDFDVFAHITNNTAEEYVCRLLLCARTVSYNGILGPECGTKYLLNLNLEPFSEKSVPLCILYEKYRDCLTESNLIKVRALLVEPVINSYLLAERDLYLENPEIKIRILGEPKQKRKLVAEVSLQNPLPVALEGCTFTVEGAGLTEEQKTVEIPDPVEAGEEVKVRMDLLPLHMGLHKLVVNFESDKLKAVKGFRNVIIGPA
Summary of the method: (§1)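 N-terminally His-tagged human TG2, wild type or site-directed mutant, was expressed in E. coli BAP1 and purified by Ni-NTA, anion exchange and size exclusion. Steady-state deamidation was assayed at 1 μM enzyme with varying Gln-peptide substrate concentrations. Released NH4+ was coupled to glutamate dehydrogenase with 10 mM α-ketoglutarate and 500 μM NADH in 200 mM MOPS. Ca2+ was 5 mM unless otherwise varied.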

[2] = biological target: T2, TG2 S3-2 Mut (E329A) (Homo sapiens, UniProt P21980, E329A); assay: steady-state kinetic analysis with S3-2 mutant; type: biochemical; conditions: S3-2 (E329A) mutant, result in words
T2 sequence (P21980 1-687 E329A): T1 sequence (P21980 1-687) with E329A
Summary of the method: as §1

AcPQLPF [Compound 1]
Km [1]: 175 µM | catalytic activity of S3-2 mutant against the substrate [2]: barely detectable

Cbz-Gln-Gly [ZQG, reference compound]
catalytic activity of S3-2 mutant against the substrate [2]: negligible
